Test system: MS2 coat protein
Assay: apparent Kd, MS2 coat protein; higher = weaker binding; RNA-MaP array; FMN 200 µM where present
Procedure, shortened: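 Apparent Kd: the median of filtered binding-curve fits from single clusters. Designs were transcribed on Illumina sequencing-chip clusters by stalled E. coli RNA polymerase and titrated with SNAP-549-labelled MS2 coat protein from 0.7 or 1.5 nM, doubling to 3 µM, in 100 mM Tris-HCl pH 7.5, 80 mM KCl, 4 mM MgCl2, BSA, DTT, yeast tRNA and Tween-20. Each series ran without and then with constant ligand, and green signal was normalised to red-channel RNA signal and control-cluster median Fmax.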

[1] = designed as: ON switch for flavin mononucleotide, no ligand
[2] = ligand present: flavin mononucleotide, designed as: ON switch for flavin mononucleotide
[3] = designed as: OFF switch for flavin mononucleotide, no ligand
[4] = ligand present: flavin mononucleotide, designed as: OFF switch for flavin mononucleotide

Sequence	apparent Kd [1] [nM]	apparent Kd [2] [nM]	apparent Kd [3] [nM]	apparent Kd [4] [nM]
GGGUACAUCGGAGGAUAUCAUGUAAAUACAUGAGGAUCACCCAUGUCGAUGGAGACAUCGGAGAUUGAGAAGGCCGAUGUACCU	152	8.75		
GGACCGUGCAGAGUUCGCGGUCGGCAGGAUAUGACAUGAGGAUCACCCAUGUGAACUCCAUUGGGUCAGAAGGGCCACGACACA			19.8	78
CUUUUGUGAGGAUAUCAGUAGUAAAGAAAUAAAAUUACUACUGAGAAGGCACAUGAGGAUCACCCAUGUUCCUC			36.2	192
AUUUUACAUGAGGAUCACCCAUGUUUUGGCGGGUCAGGAUAUAGAUCGGAUGAGUUCUGUCUAGAAGGGACAUGUA	77.5	71.6		
GCGUGGUUCUAGAAGGUGCUAGCGAUAAGCUAGCAAGGAUAUAGACAUGAGGAUCACCCAUGUCUUUGUGAAAUCGACACACGC			5.58	6.39
GUUUGGGCAGGAUAUACAUGAGGAUCACCCAUGUGUUUUUUGUGUGUUUUGUUAUCGUGUAGAAGGGUUCGGGC			68.5	147
UUACUCAUGUAAGGAUAUGCAGCCGUUUCGGCUGCAGAAGGUACUAUACUACAUGAGGAUCACCCAUGUCUAUAAAAUAAAGAC	123	44.4		
GCGCGCGCAGGAUAUACAAUGGGCCCGGGAAACCGGGCCCUACAUGAGGAUCACCCAUGUAGAAGGGUGUGUGU			606	468
GCGAGGACGGCAGGAUAUUGACAUGAGGAUCACCCAUGUAUUUGGGAGUGUUCACUGAAUUCUUACGAGAAGGGCCGUCCACGC			312	261
GGCUGUCUCGCAGGAUAUGCUGAUCAGAAACUAGCAGAAGGGUGAUCCAGUCGAGGUUUGACAUGAGGAUCACCCAUGUGGAGU	29.4	55.8		
ACGUGUCGUGUAGGAUAUGACACAGGAAACUGGUCAGAAGGACAUGAGGAUCACCCAUGUAGAGUGUGUUAGGAUGACGUAUGC			51.9	199
UCCUUGUCCUGAGGAUAUCCGUGGUUACCUAAAGGAGAAGGCAGGACAUGAGGAUCACCCAUGUACCCAGAAAACGUGCAGAGU			234	126
AAACAGGGAGGAUAUACAUAGAUCCUCUAACCUAAUUGGUCACAUGAGGAUCACCCAUGUAGAAGGCCCUUAGG				11.3
UAGUAUAAGGGCAUUAAACAUGAGGAUCACCCAUGUACGAUAGAGGAUAUGCAUUUCAGUUGAGAGUAGAAGGUUAGAGAAGGG			44.5	46.3
AAACACGAUCGAGGAUAUCAUGCUUACGUCCCGGAUCCAUAAACAUGAGGAUCACCCAUGUGAUAUGAGAAGGCGAUAGUCAUA			19.5	26.9
CGAUAUAUGAAGGGCGAACACGCACAUGAGGAUCACCCAUGUAGAAGGCGAUCCGCAACGCGGAUCGAGGAUAUAUAGUAUACA			35.6	42.4
GCCGUAAAUGUGAGGAUAUACCUAUGGAAACAUAGGUAGAAGGCACAUGAGGAUCACCCAUGUCCUUAAUCGGC			447	406
UAGUACUAGGGAGGAUAUGGGAAGAUACAUGAGGAUCACCCAUGUUUAAGAAUGCCGAGAGGCAACUAGAAGGCCCUAGUACCU	463	19.2		
UUAUAUAGUGUGAGGAUAUGCUGGUCCUUGGAUCAGCAGAAGGCACAUGAGGAUCACCCAUGUAGUUUAUUAUU			30.2	130

Sequence	apparent Kd [1] [nM]	apparent Kd [2] [nM]	apparent Kd [3] [nM]	apparent Kd [4] [nM]
AUCAGCUCGUCAGGAUAUACGUCACUGGGUCAGCAGUGUGGUAAGAUCACAUGAGGAUCACCCAUGUAGAAGGGACGAGCUGAU			66.3	483
UCUGCCGCCGUGAGGAUAUGCCCAAAUAAAAGCGGGCAGAAGGCACAUGAGGAUCACCCAUGUCCCGCGGUUUU			15.8	38.4
AAAUUUUGUCAAGGAUAUGUAUAAAAGAUAAGAAAACAUGAGGAUCACCCAUGUAUAUGGUGGGAACAGAAGGUGAAUAAGUAA			185	158
AGAGAGAGACAGAAGGGCAAGCUCGAUUGCGGAGAAAGCGAUCGAGCUUGCAGGAUAUGUUGAACAUGAGGAUCACCCAUGUCA	7.49	7.62		
GAGUGACGAUUAGGAUAUAUAGUGAUAAUGAUAAUAGAAGGAAUUGACAUGAGGAUCACCCAUGUAGGACUAAUCCAGAGAGAG	64.2	62.2		
CGUGCAAGUGUAGGAUAUGGUUAUCUAUGUCUAGUUACUAGACAUAGAUAACCAGAAGGACAUGAGGAUCACCCAUGUAGCACG			7.5	17.6
GUGGCACAUGAGGAUCACCCAUGUCAGGAUAUCGUGUGUUUUUUUUCGGCCGCGCGCGCGAGAAGGGACGUCUU			149	120
UGCAGGUGAGGAUAUGCGGGCGAUUAAACAUAUAAAUGCAAGCAGAAGGCACAUGAGGAUCACCCAUGUAGUCC			26	36.1
AGACCGCUACGCCGGUUUGACGCACAGGAUAUGCGGUUACAUGAGGAUCACCCAUGUGGCCAUGAGUAGAAGGGUGGUUCGUCC	49.9	39.1		
GGACGCUAAGGAUAUACAUGAGGAUCACCCAUGUAGCCCGAAAGGGCGCGUUCCUUCUGUAGAAGGUGGCUAAA			17	25.4
GCGCGCGCCGCAGGAUAUGGUUUGUUCGUUGAACCAGAAGGGCGACAUGAGGAUCACCCAUGUACAUGAGGAUCACCCAUGUGC			59.2	51
ACGGAACAUGAGGAUCACCCAUGUAUCUGAAAUAUGGACUCACAGGAUAUCCAGAGUUGCCAAUCGGAGAAGGGUGACUCCAGA	20.1	16.7		
AAUAACAGAGGAUAUACUGUUUUAUGUGUUUGUUAUUUUGAACAUGAGGAUCACCCAUGUAGAAGGCUGAGUAA			27.8	28.4
GCAAUGUGAUAAGGAUAUCCAAUGGCAUCCCUAGGAGAAGGUAUCACAUGAGGAUCACCCAUGUGAAGGACGGGUUAUCGCAAA				211
GUACUGUAGUGAGGAUAUACGAGAUCGAUAGAUCGGCGAUCCAUAUAUACAUGAGGAUCACCCAUGUAGAAGGCACUUCAGUAC			7.02	93.4
GGAAAUCAUGUAGGAUAUGCAUGGCGAAGCUACGCAGAAGGACAUGAGGAUCACCCAUGUUAUAGCGUCCGAGAAAGGAUGCAA			111	167
UCGCGGGUGCAGAAGGGAUAGGCCUAUUGUCGUGGUGUCCAAACUUAACAUGAGGAUCACCCAUGUCAGGAUAUGCCCACGCGA			73.9	117
AAGAAACAUGAGGAUCACCCAUGUCAGGAUAUGCAGGACUGACGAAAGUCAGUCCAAAGCAGAAGGGACUAGAA			60.7	81.8
GUGCUUGUCGGAGGAUAUGGUUACAUGAGGAUCACCCAUGUUAUGCUUGGUUACUUGUUUAGUUUCCAGAAGGUCGAUUAGUUG			61	145

Sequence	apparent Kd [1] [nM]	apparent Kd [2] [nM]	apparent Kd [3] [nM]	apparent Kd [4] [nM]
ACAUGUACAGGAUAUACAUGAGUGAUACACGUAUUUCCACUACAUGAGGAUCACCCAUGUAGAAGGGUACAUGA			50.2	19.5
CGCAAGUCAGGAUAUUCGACAGGUAAAUCAGUGGAUCAGAAGGAGAAGGGACAUGAGGAUCACCCAUGUAAGUA			49.7	29.4
GACUGCAUGUAAGGAUAUCGACUGGAUAACAGUCGAGAAGGUACAUGAGGAUCACCCAUGUAAUAAGAUCAAUAAUAAGCAGUC			14.4	31.3
UUGGACGUCUUAGGAUAUGUAGGAUAUUCCUACAUGAGGAUCACCCAUGUUGACAUGGAAGAAGGACAGAAGGACGAUGUCCAU	418	11.2		
AGCUCGCGAAGAGGAUAUACAGCGGCGACCUAUCAUGAUGAGCGGGUUACAUGAGGAUCACCCAUGUAGAAGGCUUCCCGACUC			17.9	52.2
AUAUCUCCCGAGAAGGACGUACCACAUGUUGAUCACCGAUAUAAGGAACGUAGGAUAUUGGACAUGAGGAUCACCCAUGUGGAU	391	23.6		
UUGGACGUCGUAGGAUAUGUAGGAUAUUCCAACAUGAGGAUCACCCAUGUUGACAUGGAAGAAGGACAGAAGGACGAUGUCCAU	4.28	3.63		
UAUUGAUAAUAUUUUCACAUGAGGAUCACCCAUGUCGCUCGACAGGAUAUAUUUUAUUUGUUUAAGUAGAAGGGUCGCAGAUUU	143	109		
CAUCAGUGAGGAUAUCGGGCCUGUGGCUGCUCAGCCCGGUUCGAGAAGGCACAUGAGGAUCACCCAUGUGACGU			20.4	46.8
GCUAGUAUUGCAGGAUAUUGAUAUUAAUUAUGGCAAGAAGGGCAUUACAUGAGGAUCACCCAUGUUUUCCUUAGUCAUACUAGC			5.33	5.39
AGUGUCAUCGAGAAGGCCUCAACAUGAGGAUCACCCAUGUUGCAAAAUGGGAGGAUAUCGCGCGUUCAAAAACGUUUCGUAGCA	42.3	17.6		
CCAUGGCAUGUAGGAUAUAUCUGACAAAGUCAGAUAGAAGGACAUGAGGAUCACCCAUGUAAACCGAAAGGAACAUAGCCAUGG			6.36	6.96
CAGCGAUAGCUGAACAAUCUAUCUGAGGAUAUUCAUAUUAAAACAUGAGGAUCACCCAUGUAUUGGGAGAAGGCAGAUAGAUUG	42.1	6.53		
GAUCUCGUAGUGAGGAUAUUGCUCAUAGACAAUAGUAAGAAGGCACAUGAGGAUCACCCAUGUCGAGUGAGGUU			69.9	143
GCACUGCGAGGAUAUACAUGAGGAUCACCCAUGUGUCGGCAGCGAUGCCAGUACAAAUGUAGAAGGCGCGUAAA			25.9	114
ACGCUUUGGGAGAAGGUACGUUAAUUUUUUUCCACAUGAGGAUCACCCAUGUAAGGAUAUCCCGUCGUUAAAUAGGCUACAGCA			9.59	9.37
GUAUCACGAGGAUAUACAUGAGGAUCACCCAUGUAGAAGCCAUGUGGUGCUCAAGUAUGUAGAAGGCGUGCUCC				33.3
UUCGUGCAGCUUUGCUGUACGCGUACAUGAGGAUCACCCAUGUAGGAUAUGGUAGGCCAAGCUUACUAGAAGGAUAUAGUGAUC			95.5	88.7
